The test system of this series is MS2 coat protein. Nature of the series: apparent Kd, MS2 coat protein; higher = weaker binding; RNA-MaP array; theophylline 2 mM where present. The procedure, abridged: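 The apparent Kd is the median of filtered binding-curve fits, one per cluster, to green signal normalised to red-channel RNA signal and control-cluster median Fmax. The clusters were on Illumina sequencing chips, and stalled E. coli RNA polymerase had transcribed the designs on them. Titration used SNAP-549-labelled MS2 coat protein from 0.7 or 1.5 nM, doubling to 3 µM, without and then with constant ligand, in 100 mM Tris-HCl pH 7.5, 80 mM KCl, 4 mM MgCl2, BSA, DTT, yeast tRNA and Tween-20.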

[1] abbreviates: designed as: OFF switch for theophylline, no ligand.
The mark [2] stands for this setting: ligand present: theophylline, designed as: OFF switch for theophylline.
Setting [3] is: designed as: ON switch for theophylline, no ligand.
Setting [4] is: ligand present: theophylline, designed as: ON switch for theophylline.

Turning to “AAACUGGGUGUAAAAUAAAUAAUCACUGAUACCAGACUAUUUUAUGUCCCUUGGCAGCAGAAACAUGAGGAUCACCCAUGUAAUA”, the “apparent Kd” value by setting is: under setting [1], 20.3 nM; under setting [2], 22.5 nM.

As for “CAUGGGUGGUAUCACCCAUCCAUAGGUGAUACCAGCAUCGAAAGAUGCCCUUGGCAGCACCAACAUGAGGAUCACCCAUGUAAUA”, the “apparent Kd” value by setting is: under setting [3], 264 nM; under setting [4], 202 nM.

For “AAGGGAGAAUCAGAUACCAGAGUAAGAUGGCAUGAUAAUUACAUGAGGAUCACCCAUGUACUCCCUUGGCAGCUGACAAUAUAUU”, the “apparent Kd” value is 10.2 nM under setting [1] and 12.2 nM under setting [2].

“AGUGUUAUAACUGAUACCAGACUCUCAUGUUUACAUGAGGAUCACCCAUGUUAUUUCUUUGUCCCUUGGCAGCAGAAUUAACACA”: the “apparent Kd” value worked out at 208 nM under setting [3] and 38.2 nM under setting [4].

For the sequence “UACAUGAGGAUCACCCAUGUAUAGAGGGAUACCAGUGUCAGUGAGCACCCUUGGCAGCCCGCGAACAAUGGGUGCGCUAUAUAGU”, the “apparent Kd” value under setting [1] amounted to 26.3 nM and the “apparent Kd” value under setting [2] came to 62.2 nM.

For “CGGUUUGUGAUGGAUACCAGCAGUGUGGCUGUUUAUCCUGACAUGAGGAUCACCCAUGUGUGCCCUUGGCAGCUGUUGUGGGCUG”, the “apparent Kd” value reads like this: under setting [1], 76.5 nM; under setting [2], 130 nM.

Consider “GCACCAGGUACGGAUACCAGCUAUAGGCCCAAUGGGCGACAUGAGGAUCACCCAUGUAAUGGCCCUUGGCAGCUGUACCUGGUGC”, for which the “apparent Kd” value was determined as 88.3 nM under setting [3] and 13.7 nM under setting [4].

For “ACACAUGAGGAUCACCCAUGUGCAAUAGAUACCAGUGACGCGGUGCACCCUUGGCAGCUGUUGCUGAGUGAUGGUUCCCUCGGAA”, the “apparent Kd” value under setting [1] is 36.6 nM and the “apparent Kd” value under setting [2] amounted to 58.5 nM.

For the sequence “CCUCGACAUGAGGAUCACCCAUGUAGAGAUACCAGCCUGUGAGAUGGCCCUUGGCAGCUCAUAUAGGGUACAGGAGUCGUUUUGA”, the “apparent Kd” value is, setting by setting: under setting [1], 23.2 nM; under setting [2], 85.1 nM.

For the sequence “UAACAUGAGGAUCACCCAUGUAUAGUCGAUACCAGCUCAAGGAAGAGCCCUUGGCAGCGACACUGCCAAGCAUGGGUCAUGGCAG”, the “apparent Kd” value was 21.1 nM under setting [3] and 33.4 nM under setting [4].

As to “ACAUCCAGAUUAAUCGUGGGCAUACUCGAUACCAGUAUUUUAACCUACCCUUGGCAGCGACAUGAGGAUCACCCAUGUGAGAUGA”, the “apparent Kd” value under setting [1] was 22.8 nM and the “apparent Kd” value under setting [2] worked out at 30 nM.

In the case of “ACGACGCAUAGUGAUACCAGUAGAACAUGAGGAUCACCCAUGUCUGUGGCGCACCACCUCUGCCCUUGGCAGCACUAUGCGUCAG”, the “apparent Kd” value is, setting by setting: under setting [3], 13.4 nM; under setting [4], 12.8 nM.

On to “ACAUGAGGAUCACCCAUGUCUGCCACUGAUACCAGCGGAAGCCAACGCCCUUGGCAGCAGAACAUGAGGAUCACCCAUGUAGGCA”, for which the “apparent Kd” value runs as follows: under setting [3], 308 nM; under setting [4], 169 nM.

“GCACCAGGUACGGAUACCAGCUGCCCGAGAUACAUGAGGAUCACCCAUGUGACCUGGUUUAGCCCUUGGCAGCUGUACCUGGUGC”: the “apparent Kd” value runs as follows: under setting [3], 13.6 nM; under setting [4], 9.99 nM.

Regarding “GAUGAACUAUUUGAUACCAGACAACAUGAGGAUCACCCAUGUGCGCGUCGUCCUCUGCCUGUCCCUUGGCAGCAAAUAGUUUAUC”, the “apparent Kd” value worked out at 58.5 nM under setting [1] and 97.1 nM under setting [2].

Regarding “GAGCUGAUGUAGAGAUUAUAUAAAAGAGAUACCAGUACAGAAAUGUACCCUUGGCAGCUCAACUUUACAUGAGGAUCACCCAUGU”, the “apparent Kd” value amounted to 14.8 nM under setting [1] and 17.5 nM under setting [2].

As to “ACAUGAGCAUCAGCCUUGUAGGAACUAGAUACCAGCCCAACAUGAGGCCCUUGGCAGCUGACAACAUGAGGAUCACCCAUGUCAC”, the “apparent Kd” value amounted to 36.2 nM under setting [1] and 34.1 nM under setting [2].

As to “CGAUCUUUCGAAAGAAGGAUCUUGUCUGAUACCAGAGACGAAAGUCUCCCUUGGCAGCAGUGCCAACAUGAGGAUCACCCAUGUU”, the “apparent Kd” value by setting is: under setting [3], 14.5 nM; under setting [4], 14.8 nM.

With “UCUUGGUCCGCAAGGACCUUGAGUUGCGAUACCAGCACGGUAACGUGCCCUUGGCAGCGCACAUGAGGAUCACCCAUGUGGUGUU”, the “apparent Kd” value reads like this: under setting [1], 261 nM; under setting [2], 236 nM.

“UCAUAUUAGAUAGAUGUAAGGUAUCAUGAUACCAGUAGAUAAUUAUACCCUUGGCAGCAUAACAUGAGGAUCACCCAUGUACAUG”: the “apparent Kd” value is, setting by setting: under setting [1], 21.3 nM; under setting [2], 20.9 nM.

Consider “UCGUGUAUAUCGGAUACCAGUGAGAAGGAUACAUGAGGAUCACCCAUGUGAGUUGAUGUACACCCUUGGCAGCUGUAUAUAUCUA”, for which the “apparent Kd” value is, setting by setting: under setting [3], 49.9 nM; under setting [4], 26.2 nM.

With “AGCAUUGUAACAGAUACCAGACUUUUAAUGCCUCUAAUUACAUGAGGAUCACCCAUGUUUGUCCCUUGGCAGCUGUUAUGAUGCA”, the “apparent Kd” value runs as follows: under setting [1], 119 nM; under setting [2], 226 nM.

On to “GAUGAACUAUAUGAUACCAGACAACAUGAGGAUCACCCAUGUGUAUGUCGUCCUCUGCCUGUCCCUUGGCAGCGUAUAGUUUAUC”, for which the “apparent Kd” value by setting is: under setting [1], 32.4 nM; under setting [2], 193 nM.
